Inhibition of the nicotinamide effect data for 21 compounds are collected here from PubChem BioAssay AID775 (SRMLSC, 2007).

Each structure is given as a SMILES string. Among all 130,000 compounds or so, about 900 (0.69%) were called active. The sample as a whole holds a higher share of actives than the screen did. A number with no mark means an inactive call.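 Rule for the calls: active = inhibition above a set limit, placed 3 SD over the median of all compounds (cut at about 26% in these data); inactive = the rest.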

This assay can be described thus: compounds extending yeast replicative lifespan, primary screen, S. cerevisiae, OD615 (AID 775).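 Note: 0% = nicotinamide-treated wells and 100% = cells grown without nicotinamide.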 As to conditions: S. cerevisiae growth with nicotinamide, at 10 µM, active compounds read high, deaD strain in restrictive glucose medium. Summed up: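 Material: Modified budding yeast, DeaD strain | Medium: Restrictive glucose medium | Probe or stimulus: 1.5 mM nicotinamide | Dosing: Single dose 10 µM compound, 0.25% DMSO | Times: 48 h at 30 °C | Technique: OD615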
For `Oc1ccc(Br)cc1C=Nc1ccc2[nH]ncc2c1`, the inhibition of the nicotinamide effect was 40.4% (active).
The result for `O=C(CSc1ccccn1)Nc1nc2c(ccc3ccccc32)s1` reads -4.27%; that for `C/C(=N/NC(=O)c1ccc(Br)o1)c1ccc(C)o1`, -2.27%.
The result for `Cc1cc(C(=O)NNC(=S)Nc2ccccc2C)cs1` reads 4.51%; that for `CC(CC(=O)N1CCN(c2ccccc2)CC1)c1ccccc1` (stereo unspecified), -11.3%.
Take `Oc1c(CN2CCN(c3ccc(F)cc3)CC2)cc(Cl)c2cccnc12`: the inhibition of the nicotinamide effect is -13.6%.
`Cc1ccc2c(CC(=O)NCc3cccs3)coc2c1`: the inhibition of the nicotinamide effect is -1.73%.
The result for `COc1ccccc1C1CC(=O)n2c(nc(-c3ccccc3)c2-c2ccccc2)S1` (stereo unspecified) reads 0.78%.
On to `O=C(Nc1cc(C(F)(F)F)ccc1Cl)C(=O)N1CCCCC1`, for which the inhibition of the nicotinamide effect is -4.64%.
The result for `CCOC(=O)c1c(NC(=O)C2(C)Cc3ccccc3C(=O)O2)sc2c1CCCC2` (stereo unspecified) reads 1.18%; that for `Cc1cccc(N=C2NN=C(c3c[nH]c4ccccc34)CS2)c1`, 5.95%.
With `O=C(N/N=C/c1ccccn1)C12CC3CC(CC(C3)C1)C2` the figure was 3.48%; with `CCCc1nc2c(c(=O)c3ccccc3n2C)c(=O)n1C1CCCCCC1`, 47.5% (active).
With `CCCN1Cc2cccc(C(=O)Nc3ccc(S(=O)(=O)N4CCCCCC4)cc3)c2C1=O` the figure was -3.05%.
As for `O=C(NC(CC(=O)N1CCN(c2ccccc2)CC1)c1ccccc1)c1ccccc1Cl` (stereo unspecified), the inhibition of the nicotinamide effect is 35.4% (active).
The result for `COc1ccc(S(=O)(=O)Nc2c(C)n(C)n(-c3ccccc3)c2=O)cc1` reads -9.71%; that for `CCN(c1ccccc1)S(=O)(=O)c1ccc(N)cc1`, -3.49%.
With `Cc1cccc(OP(=O)(Nc2c(C)n(C)n(-c3ccccc3)c2=O)Oc2cccc(C)c2)c1`, the inhibition of the nicotinamide effect is 0%.
With `CC(C)CNC(=S)NC(=O)c1ccc(Cl)cc1` the figure was -5.06%; with `COc1cc(OC)c(-n2cc(-c3ccc(Cl)cc3)[nH]c2=O)cc1Cl`, -0.64%; with `Cc1cccc(NC(=S)Nc2ccc3cn[nH]c3c2)c1`, 3.23%.
